The values below come from ChEMBL document CHEMBL1133472, “Synthesis and evaluation of N,N-dialkyl enkephalin-based affinity labels for delta opioid receptors” (J Med Chem, 2000).

In assay [1] the target is Mu-type opioid receptor (Rattus norvegicus, UniProt P33535). Nature of the assay: Binding affinity was measured in cloned Opioid receptor mu 1 expressed in CHO cells using [3H]- DAMGO as radioligand. The format is cell-based. Put shortly: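 Rat µ receptor stably expressed in CHO cells; membranes (100 µg protein) incubated 90 min at 22 °C in 50 mM Tris pH 7.4 with 3 mM Mg2+ and bestatin, captopril, L-leucyl-L-leucine. [3H]DAMGO at 0.5-0.8 nM; nonspecific binding with 10 µM DAMGO. Filtration on PEI-presoaked GF/B filters, scintillation counting.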

Assay [2] has as its target Delta-type opioid receptor (Mus musculus, UniProt P32300). Nature of the assay: Binding affinity was measured in cloned Opioid receptor delta 1 expressed in CHO cells using [3H]- DPDPE as radioligand. In kind it is cell-based. A digest of the protocol:
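Mouse δ receptor stably expressed in CHO cells; washed membranes (100 µg protein) incubated 90 min at 22 °C in 50 mM Tris pH 7.4 with 3 mM Mg2+ and peptidase inhibitors (bestatin, captopril, L-leucyl-L-leucine). [3H]DPDPE at 0.5-0.8 nM; nonspecific binding with 10 µM DPDPE. Filtration on PEI-soaked GF/B, scintillation counting.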

For assay [3], the system named is mu (Rattus norvegicus) & delta (Mus musculus) opioid receptors. Nature of the assay: Ratio of IC50 against mu opioid receptor to that of delta opioid receptor.

Square brackets hold non-standard residues; d marks the D form. Peptide text beside a SMILES is read from it. * marks the point of attachment. ξ: configuration not given here. Tyr(Nα,Nα-Bn2) = O=C([C@H](Cc1ccc(O)cc1)N(Cc1ccccc1)Cc1ccccc1)*; Tyr(Nα,Nα-allyl2) = C=CCN(CC=C)[C@@H](Cc1ccc(O)cc1)C(=O)*; X1 = O=C(C(Cc1ccc(O)cc1)N(Cc1ccccc1)Cc1ccccc1)*; Phe(4-NH2) = Nc1ccc(C[C@H](N)C(=O)O)cc1; Aib = CC(C)(N)C(=O)O; BrAc = O=C(CBr)*; ξA = CC(N)C(=O)O

Sequence of Mu-type opioid receptor (P33535 whole entry, looked up): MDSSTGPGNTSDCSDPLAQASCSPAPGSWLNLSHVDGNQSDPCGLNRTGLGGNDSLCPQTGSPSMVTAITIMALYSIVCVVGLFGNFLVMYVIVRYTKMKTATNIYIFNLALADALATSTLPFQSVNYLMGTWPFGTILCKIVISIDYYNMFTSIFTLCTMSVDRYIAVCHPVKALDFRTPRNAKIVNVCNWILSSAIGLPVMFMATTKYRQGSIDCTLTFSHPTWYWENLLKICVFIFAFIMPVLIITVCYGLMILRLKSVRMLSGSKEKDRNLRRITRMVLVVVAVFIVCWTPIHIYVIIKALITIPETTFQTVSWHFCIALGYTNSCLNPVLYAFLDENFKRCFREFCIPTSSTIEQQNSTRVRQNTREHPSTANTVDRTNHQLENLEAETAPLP
Sequence of Delta-type opioid receptor (P32300 whole entry): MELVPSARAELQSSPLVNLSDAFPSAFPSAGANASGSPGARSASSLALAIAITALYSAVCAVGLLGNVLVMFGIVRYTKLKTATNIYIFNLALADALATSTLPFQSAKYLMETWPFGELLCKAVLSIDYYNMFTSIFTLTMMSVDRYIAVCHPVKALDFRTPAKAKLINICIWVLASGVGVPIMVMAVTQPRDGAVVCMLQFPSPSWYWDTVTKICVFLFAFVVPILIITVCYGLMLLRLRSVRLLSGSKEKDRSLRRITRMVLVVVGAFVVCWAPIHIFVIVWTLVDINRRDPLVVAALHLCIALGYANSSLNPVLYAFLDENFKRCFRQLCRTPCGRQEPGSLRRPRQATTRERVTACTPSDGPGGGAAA

As for `CC(C)C[C@H](NC(=O)[C@H](Cc1ccc(N=C=S)cc1)NC(=O)CNC(=O)CNC(=O)[C@H](Cc1ccc(O)cc1)N(Cc1ccccc1)Cc1ccccc1)C(=O)O`, the results for the IC50 in assay [1] and in assay [2] were 1900 nM and 34.9 nM, respectively. Also, in assay [3], the Ratio was 54.

Regarding `CC(C)C[C@H](NC(=O)[C@H](Cc1ccc(NCCl)cc1)NC(=O)CNC(=O)CNC(=O)[C@H](Cc1ccc(O)cc1)N(Cc1ccccc1)Cc1ccccc1)C(=O)O`, the IC50 in assay [1] was determined as 19000 nM; in assay [2] it was 145 nM. Besides, the Ratio in assay [3] worked out at 131.

As to `C=CCN(CC=C)[C@@H](Cc1ccc(O)cc1)C(=O)NC(C)(C)C(=O)NC(C)(C)C(=O)N[C@@H](Cc1ccccc1)C(=O)N[C@@H](CC(C)C)C(=O)O` (HELM PEPTIDE1{[C=CCN(CC=C)[C@@H](Cc1ccc(O)cc1)C(=O)[*:2]].[Aib].[Aib].F.L}$$$$V2.0), the IC50 was determined as 18900 nM in assay [1] and 703 nM in assay [2]. Further, in assay [3], the Ratio is 27.

Turning to `CC(C)C[C@H](NC(=O)[C@H](Cc1ccccc1)NC(=O)CNC(=O)CNC(=O)[C@H](Cc1ccc(O)cc1)N(Cc1ccccc1)Cc1ccccc1)C(=O)O` (HELM PEPTIDE1{[O=C([C@H](Cc1ccc(O)cc1)N(Cc1ccccc1)Cc1ccccc1)[*:2]].G.G.F.L}$$$$V2.0), the half-maximal inhibitory concentration (IC50) in assay [1] was 1600 nM; in assay [2], 78.2 nM. The Ratio in assay [3] was 20.

For the compound `CC(C)C[C@H](NC(=O)[C@H](Cc1ccc(NC(=O)CBr)cc1)NC(=O)CNC(=O)CNC(=O)C(Cc1ccc(O)cc1)N(Cc1ccccc1)Cc1ccccc1)C(=O)O` (stereo partly drawn) (X1-GG[Phe(4-NH2)](BrAc)L-OH), in assay [3], the Ratio came to 61.

On to `CC(C)C[C@H](NC(=O)[C@H](Cc1ccc(NC(=O)CBr)cc1)NC(=O)CNC(=O)CNC(=O)[C@H](Cc1ccc(O)cc1)N(Cc1ccccc1)Cc1ccccc1)C(=O)O` ({Tyr(Nα,Nα-Bn2)}-GG[Phe(4-NH2)](BrAc)L-OH), for which the values for the 50% inhibitory concentration (IC50) in assay [1] and in assay [2] were 9100 nM and 149 nM, respectively.

On to `C=CCN(CC=C)[C@@H](Cc1ccc(O)cc1)C(=O)NC(C)(C)C(=O)NC(C)C(=O)N[C@@H](Cc1ccc(N)cc1)C(=O)N[C@@H](CC(C)C)C(=O)O` (stereo partly drawn) ({Tyr(Nα,Nα-allyl2)}-[Aib][ξA][Phe(4-NH2)]L-OH), for which the half-maximal inhibitory concentration (IC50) in assay [1] amounted to 87700 nM; in assay [2] it was 1390 nM. Also, in assay [3], the Ratio came to 63.

As to `C=CCN(CC=C)[C@@H](Cc1ccc(O)cc1)C(=O)NC(C)C(=O)NC(C)C(=O)N[C@@H](Cc1ccc(NC(=O)CBr)cc1)C(=O)N[C@@H](CC(C)C)C(=O)O` (stereo partly drawn) ({Tyr(Nα,Nα-allyl2)}-[ξA][ξA][Phe(4-NH2)](BrAc)L-OH), the IC50 is greater than 10000 nM in assay [1] and 392 nM in assay [2].

One may read the IC50 as the concentration that gives 50% inhibition.
